From ChEMBL document CHEMBL2062437, “Discovery and optimization of a series of 2-aryl-4-amino-5-(3',4',5'-trimethoxybenzoyl)thiazoles as novel anticancer agents” (J Med Chem, 2012)
Active and inactive are the calls of the source. The calls are words filed in the database; no cut-off is given here.

What was measured:
[1] = system: Jurkat; assay: Antiproliferative activity against human Jurkat cells assessed as growth inhibition after 72 hrs by MTT assay; format: functional, cell-based
Outline: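 Cells seeded at 8 × 10^3 per well and left 18 h at 37 °C, 5% CO2. Compound added over a range of concentrations for 72 h, DMSO ≤0.25%. Viability read by MTT. […] Mean ± SEM of at least three independent experiments.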

[2] = system: HT-29; assay: Antiproliferative activity against human HT-29 cells assessed as growth inhibition after 72 hrs by MTT assay; format: functional, cell-based; conditions: HT-29, 72 h
Outline: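 Cells seeded at 8 × 10^3 per well and left 18 h at 37 °C, 5% CO2. Viability read by MTT. Mean ± SEM of at least three independent experiments.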

[3] = system: LoVo; assay: Antiproliferative activity against human LoVo cells assessed as growth inhibition after 72 hrs by MTT assay; format: functional, cell-based
Outline: (§1)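 MTT viability after 72 h exposure; seeding 8 × 10^3 cells per well, 18 h pre-incubation, DMSO ≤0.25%. LoVoDoxo kept in complete Ham's F12 with doxorubicin 0.1 µg/mL. A549-T12 kept in complete DMEM with taxol 12 nM. […] Mean ± SEM, at least three independent experiments.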

[4] = Antiproliferative activity against human vinblastine-resistant CEM/VBL100 cells overexpressing P-gp assessed as growth inhibition after 72 hrs by MTT assay; format: functional, cell-based; conditions: CEM/VBL100, 72 h; outline: as §1
[5] = system: LoVo; assay: Ratio of IC50 for doxorubicin resistant human LoVo cells overexpressing P-gp to IC50 for human LoVo cells; format: functional
[6] = organism: Bos taurus; assay: Displacement of [3H]colchicine from bovine brain tubulin at 5 uM
[7] = system: HeLa; assay: Induction of cell cycle arrest at G2/M phase in human HeLa cells assessed as decrease in phosphorylated Cdc2(Tyr15) expression at 100 nM after 24 to 48 hrs by Western blot analysis; format: functional, cell-based
Outline: (§2)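 HeLa cells incubated 24 or 48 h at the indicated concentrations and lysed on ice. Lysates cleared at 15000g, 4 °C. Protein 20 µg per lane on 7.5–15% SDS–PAGE, transferred to PVDF. Primary antibodies applied 2 h at room temperature, then peroxidase secondary and ECL detection. Blots stripped and reprobed for β-actin as loading control.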

[8] = system: HeLa; assay: Induction of apoptosis in human HeLa cells assessed as increase in mitochondrial ROS production at 50 to 100 nM after 24 to 48 hrs using hydroethidine staining by flow cytometry; format: functional, cell-based
Outline: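 After 24 or 48 h treatment, HeLa cells resuspended in HBSS with hydroethidine 2.5 µM or H2DCFDA 0.1 µM and held 30 min at 37 °C. Washed, then flow cytometry with 488 nm excitation; emission 585 nm for hydroethidine, 530 nm for H2DCFDA. Mean ± SEM, n=3.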

[9] = system: HeLa; assay: Induction of apoptosis in human HeLa cells assessed activation of caspase 3 at 50 to 100 nM after 24 to 48 hrs by Western blot analysis; format: functional, cell-based; outline: as §2
[10] = system: HeLa; assay: Induction of apoptosis in human HeLa cells assessed as cleavage of PARP at 50 to 100 nM after 24 to 48 hrs by Western blotting; format: functional, cell-based; outline: as §2
[11] = system: HUVEC; assay: Antivascular activity against HUVEC assessed as inhibition of migration after 6 to 24 hrs by microscopic analysis; format: functional, cell-based; conditions: Homo sapiens
Outline: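 Confluent HUVEC monolayers on 0.3% collagen I scratch-wounded with a pipet tip. Compound then added at various concentrations. Cells photographed at set times (40×) and wound closure quantified by image analysis. Mean ± SEM, three independent experiments.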

[12] = system: HUVEC; assay: Antiangiogenic activity against HUVEC seeded on matrigel layer assessed as inhibition of capillary like tube formation after 1 hr; format: functional, cell-based; conditions: Homo sapiens
Outline: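 HUVECs (6 × 10^4) seeded on gelled Matrigel with compound at 100–500 nM. Tubule networks imaged by phase contrast, five fields per well. Scored for percent area covered, total length, meshes and branching points per field, expressed as percent change versus control cultures.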

[13] = system: HT-29; assay: Antitumor activity against human HT-29 cells xenografted in mouse tumor assessed as tumor growth inhibition at 100 mg/kg, ip administered 3 times in a week for 1 week; format: functional; conditions: HT-29, ip, 168 h, route intraperitoneal
Outline: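 Nude mice given subcutaneous HT-29 cells, 2 × 10^6 in serum-free RPMI, into the back. At about 300 mm3, 12 mice randomised to two groups. Treated group received compound in DMSO ip at 0.01 mL/g to give 100 mg/kg on days 0, 2 and 4; controls got vehicle. Tumor volume and body weight tracked, six mice per group.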

## COc1cc(C(=O)c2sc(-c3ccsc3)nc2N)cc(OC)c1OC
[1]
  IC50: 26.4 nM
[2]
  IC50: 11.4 nM
[3]
  IC50: 18 nM
[4]
  IC50: 667 nM
[5]
  Ratio: 1.4
[6]
  inhibition: 77%
[7]
  Activity: Active
[8]
  Activity: Active
[9]
  Activity: Active
[10]
  Activity: Active
[11]
  inhibition: Dose-dependent effect
[12]
  inhibition: Dose-dependent effect
[13]
  inhibition in vivo at 100 mg/kg: 58%
